# pIC50: −log10 of the molar value.
# Tested on: Radical scavenging activity
# Assay: Antioxidant activity assessed as DPPH radical scavenging activity after 30 mins by microplate reader
# Type: functional
# Conditions: not given
# Method in brief: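 Modified Mensor method. Sample in absolute MeOH at several concentrations mixed 1:1 with 0.06 mM DPPH in MeOH (100 μL each). Absorbance read at 510 nm at exactly 30 min, then percent inhibition calculated. IC50 taken as the concentration scavenging 50% of DPPH radicals. Triplicate runs. Rutin and Trolox used as reference standards.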
row,SMILES,IC50
1,C[C@@H]1O[C@@H](OC[C@H]2O[C@@H](OCc3ccccc3)[C@H](O)[C@@H](O)[C@@H]2O)[C@H](O)[C@H](O)[C@H]1OC(=O)/C=C/c1ccc(O)cc1,> 200 µg/mL
2,Oc1ccc(Cc2ccc(O)cc2)cc1,> 200 µg/mL
3,O=C(O)/C=C/c1ccc(O)cc1 [COUMARIC ACID],> 200 µg/mL
4,COc1cc([C@H]2Oc3c(OC)cc(CCCO)cc3[C@@H]2CO)ccc1O[C@@H]1O[C@H](CO)[C@@H](O)[C@H](O)[C@H]1O,> 200 µg/mL
5,C[C@@H]1O[C@@H](OC[C@H]2O[C@@H](Oc3ccc(COC(=O)c4ccccc4)cc3)[C@H](O)[C@@H](O)[C@@H]2O)[C@H](O)[C@H](O)[C@H]1O,> 200 µg/mL
6,O=c1c(O[C@@H]2O[C@H](CO)[C@@H](O)[C@H](O)[C@H]2O)c(-c2ccc(O)cc2)oc2cc(O)cc(O)c12 [ASTRAGALIN],> 200 µg/mL
7,O=C(O)/C=C\c1ccc(O)cc1,> 200 µg/mL
8,COc1ccc(-c2cc(=O)c3c(O)cc(O[C@@H]4O[C@H](CO[C@@H]5O[C@@H](C)[C@H](O)[C@@H](O)[C@H]5O)[C@@H](O)[C@H](O)[C@H]4O[C@@H]4O[C@H](COC(C)=O)[C@@H](O)[C@H](O)[C@H]4O[C@@H]4O[C@H](CO)[C@@H](O)[C@H](O)[C@H]4O)cc3o2)cc1O,> 200 µg/mL
9,O=Cc1ccc(O)cc1 [4-HYDROXYBENZALDEHYDE],> 200 µg/mL
10,C[C@@H]1O[C@@H](OC[C@H]2O[C@@H](OCc3ccccc3)[C@H](O)[C@@H](O)[C@@H]2O)[C@H](O)[C@H](O)[C@H]1O [HYDRANGEIFOLIN I],> 200 µg/mL
11,COc1ccc(-c2cc(=O)c3c(O)cc(O[C@@H]4O[C@H](CO[C@@H]5O[C@@H](C)[C@H](O)[C@@H](O)[C@H]5O)[C@@H](O)[C@H](O)[C@H]4O[C@@H]4O[C@H](CO)[C@@H](O)[C@H](OC(C)=O)[C@H]4O[C@@H]4O[C@H](CO)[C@@H](O)[C@H](O)[C@H]4O)cc3o2)cc1,> 200 µg/mL
12,CC(=O)OC[C@H]1O[C@@H](O[C@H]2[C@H](Oc3cc(O)c4c(=O)cc(-c5ccc(O)cc5)oc4c3)O[C@H](CO[C@@H]3O[C@@H](C)[C@H](O)[C@@H](O)[C@H]3O)[C@@H](O)[C@@H]2O)[C@H](O[C@@H]2O[C@H](CO)[C@@H](O)[C@H](O)[C@H]2O)[C@@H](O)[C@@H]1O,> 200 µg/mL
13,COc1ccc(-c2cc(=O)c3c(O)cc(O[C@@H]4O[C@H](CO[C@@H]5O[C@@H](C)[C@H](O)[C@@H](O)[C@H]5O)[C@@H](O)[C@H](O)[C@H]4O[C@@H]4O[C@H](CO)[C@@H](O)[C@H](O)[C@H]4O[C@@H]4O[C@H](CO)[C@@H](O)[C@H](O)[C@H]4O)cc3o2)cc1,> 200 µg/mL
14,C[C@@H]1O[C@@H](OC[C@H]2O[C@@H](OCc3ccccc3)[C@H](O)[C@@H](O)[C@@H]2O)[C@H](OC(=O)/C=C/c2ccc(O)cc2)[C@H](O)[C@H]1O,> 200 µg/mL
15,C[C@@H]1O[C@@H](OC[C@H]2O[C@@H](OCc3ccccc3)[C@H](O)[C@@H](O)[C@@H]2O)[C@H](OC(=O)/C=C\c2ccc(O)cc2)[C@H](O)[C@H]1O,> 200 µg/mL
16,COc1ccc(-c2cc(=O)c3c(O)cc(O[C@@H]4O[C@H](CO[C@@H]5O[C@@H](C)[C@H](O)[C@@H](O)[C@H]5O)[C@@H](O)[C@H](O)[C@H]4O[C@@H]4O[C@H](CO)[C@@H](O)[C@H](O)[C@H]4O[C@@H]4O[C@H](CO)[C@@H](O)[C@H](O)[C@H]4O)cc3o2)cc1O,> 200 µg/mL
17,CC(O)(CC(=O)O)CC(=O)OCc1ccc(O[C@@H]2O[C@H](CO)[C@@H](O)[C@H](O)[C@H]2O)cc1 (stereo partly specified),> 200 µg/mL
18,COc1ccc(-c2cc(=O)c3c(O)cc(O[C@@H]4O[C@H](CO[C@@H]5O[C@@H](C)[C@H](O)[C@@H](O)[C@H]5O)[C@@H](O)[C@H](O)[C@H]4O[C@@H]4O[C@H](COC(C)=O)[C@@H](O)[C@H](O)[C@H]4O[C@@H]4O[C@H](CO)[C@@H](O)[C@H](O)[C@H]4O)cc3o2)cc1,> 200 µg/mL
19,COC(=O)/C=C/c1ccc(O)cc1 [METHYL P-HYDROXYCINNAMATE],> 200 µg/mL

# Same assay, conditions: read-out: IC50
row,SMILES,pIC50
1,O=C(/C=C/c1ccc(O)c(O)c1)O[C@@H]1[C@H](O)C[C@@](O)(C(=O)O)C[C@H]1OC(=O)/C=C/c1ccc(O)c(O)c1,4.54
2,OC[C@H]1O[C@@H](OCc2ccccc2)[C@H](O)[C@@H](O)[C@@H]1O,3.65
3,COc1cc([C@H]2Oc3c(OC)cc(CCCO)cc3[C@@H]2CO[C@@H]2O[C@H](CO)[C@@H](O)[C@H](O)[C@H]2O)ccc1O,3.55
4,O=C(/C=C/c1ccc(O)c(O)c1)O[C@@H]1C[C@](O)(C(=O)O)C[C@@H](OC(=O)/C=C/c2ccc(O)c(O)c2)[C@H]1O,4.49
5,COc1cc(/C=C/C(=O)O)ccc1O [FERULATE],4.20
6,O=c1c(O[C@@H]2O[C@H](CO)[C@@H](O)[C@H](O)[C@H]2O)c(-c2ccc(O)c(O)c2)oc2cc(O)cc(O)c12 [ISOQUERCETIN],4.22
7,Cc1c(C)c2c(c(C)c1O)CCC(C)(C(=O)O)O2 (stereo unspecified) [TROLOX],4.59
8,C[C@@H]1O[C@@H](OC[C@H]2O[C@@H](Oc3c(-c4ccc(O)c(O)c4)oc4cc(O)cc(O)c4c3=O)[C@H](O)[C@@H](O)[C@@H]2O)[C@H](O)[C@H](O)[C@H]1O [RUTIN],4.41
9,O=C(/C=C/c1ccc(O)cc1)O[C@@H]1C[C@](O)(C(=O)O)C[C@@H](OC(=O)/C=C/c2ccc(O)c(O)c2)[C@H]1O,4.24
10,O=C(O)[C@H]1O[C@@H](Oc2c(-c3ccc(O)c(O)c3)oc3cc(O)cc(O)c3c2=O)[C@H](O)[C@@H](O)[C@@H]1O [QUERCETIN GLUCURONIDE],4.43
11,C=CCc1ccc(O[C@@H]2O[C@H](CO)[C@@H](O)[C@H](O)[C@H]2O)c(OC)c1 [CITRUSIN C],3.48
12,O=C(/C=C/c1ccc(O)c(O)c1)O[C@@H]1C[C@](O)(C(=O)O)C[C@@H](O)[C@H]1O [CHLOROGENIC ACID],4.34

# — ChEMBL document CHEMBL2331388, “Flavone tetraglycosides and benzyl alcohol glycosides from the Mongolian medicinal plant Dracocephalum ruyschiana” (J Nat Prod, 2013)
